The record followed here is PubChem BioAssay AID1216 (Sanford-Burnham Center for Chemical Genomics, 2008).

The whole screen tested about 190,000 compounds, of which about 660 (0.35%) were called active. What follows is part of a selection rich in actives, with near analogues and random picks from the rest. Unmarked numbers belong to inactive results.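 The calls were made as follows: active = activation factor of 2 or more at 20 µM; inactive = the rest.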

Sequence of Mannose-6-phosphate isomerase (Homo sapiens) (P34949 whole entry, looked up): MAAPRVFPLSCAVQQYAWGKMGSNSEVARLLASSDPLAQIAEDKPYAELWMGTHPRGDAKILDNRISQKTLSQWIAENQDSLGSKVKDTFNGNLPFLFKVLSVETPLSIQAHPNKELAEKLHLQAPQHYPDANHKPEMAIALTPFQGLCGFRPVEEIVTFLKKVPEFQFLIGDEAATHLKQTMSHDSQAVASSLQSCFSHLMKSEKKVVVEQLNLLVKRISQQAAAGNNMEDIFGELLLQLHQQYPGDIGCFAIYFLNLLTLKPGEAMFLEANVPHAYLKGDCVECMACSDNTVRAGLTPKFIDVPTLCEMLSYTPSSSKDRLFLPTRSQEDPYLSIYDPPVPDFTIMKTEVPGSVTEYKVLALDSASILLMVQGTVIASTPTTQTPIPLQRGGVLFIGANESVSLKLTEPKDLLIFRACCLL

This experiment addresses Mannose-6-phosphate isomerase (Homo sapiens) (UniProt P34949). In words: MPI activation at elevated mannose 6-phosphate – biochemical, fluorescence intensity, near-saturating mannose 6-phosphate, primary screen (AID 1216). The note with it: coupled PMI enzyme assay, resazurin fluorescence, 20 min; at 20 µM; active compounds read high; 1 = untreated enzyme, 0 = substrate-free blank. The procedure, abridged:
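Technique: Diaphorase-driven resazurin-to-resorufin fluorescence, excitation 544, emission 590 nm | Assay system: Human PMI in coupled enzyme assay | Times: Enzyme reaction with compound 20 min at room temperature | Medium: HEPES-buffered pH 7.4 with magnesium and detergent | Reagent: Mannose-6-phosphate 1.0 mM (near-saturating) plus 0.22 mM NADP+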
On to `O=[N+]([O-])c1ccc(N2CCN(S(=O)(=O)c3ccccc3)CC2)cc1N1CCc2ccccc2C1`, for which the activation factor is 0.9. As to `O=C(/C=C\NCC(=O)c1ccccc1)c1ccccc1`, the activation factor is 2.5 (active). Consider `CCCCC(NS(=O)(=O)c1ccc(C)cc1)C(=O)Oc1ccc2c3c(c(=O)oc2c1)CCC3` (stereo unspecified), for which the activation factor is 0.9. Under `O=c1oc2ccccc2cc1-c1cn(-c2ccccc2)c(=S)[nH]1` stands 2.3 (active); under `CCCC(=O)Nc1cccc(NC(=S)NC(=O)C(C)Oc2ccc(Cl)cc2Cl)c1` (stereo unspecified), 1; under `COc1ccc(-c2nn(-c3ccccc3)cc2CN2CCCO2)c(F)c1`, 1. As to `CN(C)CC(C)(C)CNC(=O)c1cc(Br)cc(Br)c1O`, the activation factor was 0.8. Take `COc1ccc(C2CC(c3cccs3)=NN2c2ccc(F)cc2)cc1OC` (stereo unspecified): the activation factor was 2.2 (active). Under `CCOC(=O)Cn1c(N)c(C(=O)OC)sc1=S` stands 1.1. Consider `Cc1cc(C2=NNC(=Nc3ccc(S(=O)(=O)N4CCOCC4)cc3)SC2)c(C)n1CC1CCCO1` (stereo unspecified), for which the activation factor was 2.1 (active). Under `Cc1cccc(C)c1NC(=S)N(Cc1cccnc1)Cc1ccccc1Cl` stands 0.8; under `Cc1cccc(N=C2NC(=O)/C(=C/c3cn(C)c4ccccc34)S2)c1`, 0.9; under `Cc1nc(C)c(-c2csc(NCCc3ccccc3)n2)s1`, 1. For the compound `O=C(CCNC(=O)Cn1ccc2ccccc2c1=O)NCCC1=CCCCC1`, the activation factor is 1.1. Under `CCOC(=O)C(CC)/C(C)=N\NC(=O)c1cccc(C)c1` (stereo unspecified) stands 0.9; under `COC(=O)Cc1nc2ccccc2[nH]1`, 1. With `O=C1C2C3C=CC(C4CC34)C2C(=O)N1c1nccs1` (stereo unspecified), the activation factor was 1. Under `COc1ccc(Cc2nnnn2CC(=O)O)cc1` stands 1.1; under `CCNC(=S)NNC(=O)c1ccc2ncccc2c1`, 1.

For `CSc1nc(O)c(Cc2ccccc2)c(=O)[nH]1`, the activation factor is 1. Under `COCCCNC(=S)NC(=O)c1ccc([N+](=O)[O-])cc1` stands 0.9. Under `COC(=O)c1sc2[nH]c(=S)n(N)c(=O)c2c1C` stands 2 (active). Under `Cc1ccc(NC(=O)NC(=O)N(C2CCCCC2)S(=O)(=O)c2ccccc2)cc1` stands 0.9; under `O=C(O)c1ccc(N/N=C/c2cn(-c3ccccc3)nc2-c2cccs2)cc1`, 1.7; under `S=C(NC1CCCCC1)NN1CCOCC1`, 1.1.

As for `C=C1c2cc(CC)ccc2NC(=O)N1c1ccc(C)cc1`, the activation factor was 2.1 (active). Take `Cc1cc(Cl)ccc1C(=O)C1CCCN(C(=O)CCN2CCCO2)C1` (stereo unspecified): the activation factor was 1.1.

For `OCC(O)CN(c1ccccc1)c1ccccc1` (stereo unspecified), the activation factor is 1. Under `O=C(CSc1nnc(-c2ccc([N+](=O)[O-])cc2)o1)Nc1ccccn1` stands 1. For `COC(=O)Cc1cc(=O)n(-c2nc3ccccc3s2)[nH]1`, the activation factor was 2 (active).

In the case of `Cn1c(CO)cnc1SCc1ccccc1`, the activation factor is 1.1. Under `Cc1cccc(C)c1NC(=O)C1(C)c2cccc[n+]2CC(=O)N1Cc1cccs1` (stereo unspecified) stands 2 (active).

On to `Cc1ccc(S(=O)(=O)CCC(=O)OCc2ccccc2)cc1`, for which the activation factor was 1.

`Cc1cc(C(=O)COC(=O)C2CC2)c(C)n1-c1ccc(F)cc1`: the activation factor is 0.9. Under `COC(=O)C(NS(=O)(=O)c1ccc(F)cc1)c1ccccc1` (stereo unspecified) stands 0.9; under `O=C(CNCc1ccc(Cl)cc1)Nc1cccc(C(=O)O)c1`, 1.1.

Take `S=C(Nc1ccc(Br)cc1Cl)N1CCC2(CC1)OCCO2`: the activation factor is 0.9. Under `Cc1cc(C)cc(C(=O)NCC(=O)OCC(=O)N2CCCCC2)c1` stands 1.2.

For `O=C(NNC(=O)c1ccccc1[N+](=O)[O-])Nc1ccccc1C(F)(F)F`, the activation factor was 1. Under `COc1ccc(C(=O)/C=C/c2ccc(OC3CSC3)cc2)cc1` stands 0.9. With `COc1ccc(N2CCN(C(=O)CCSCc3ccccc3F)CC2)cc1`, the activation factor was 0.9. Under `Cc1cc(/C=C2/NC(=O)NC2=O)c(C)n1-c1cccnc1` stands 0.9. On to `O=C(COC(=O)c1ccc(F)cc1)Nc1nc2ccc([N+](=O)[O-])cc2s1`, for which the activation factor is 1.

For the compound `S=C(c1ccc(-c2ccccc2)o1)N1CCCCC1`, the activation factor was 0.9. Under `COc1ccc(/C=N/N=C2/C(=O)Nc3ccccc32)cc1O` stands 1; under `CCO[C@@H]1OC(C(=O)NCc2nc3ccccc3[nH]2)=C[C@H](C2CCCCC2)[C@H]1CCCO`, 0.9; under `S=c1[nH]nc(NCCc2ccccc2)s1`, 2.1 (active). Under `O=C(CO/N=C/c1ccccc1OC(F)F)NC1CCCC1` stands 1.1; under `Cc1ccc(N2NC(=O)/C(=C/C=C/c3ccco3)C2=O)cc1C`, 1.2; under `NC(=O)c1ccccc1N(Cc1ccccc1)S(=O)(=O)c1ccccc1`, 1. Under `CC(=O)c1cc(C#N)c(N2CC(C)OC(C)C2)nc1C` (stereo unspecified) stands 1. As for `O=C(/C=C/NCc1ccc(F)cc1)c1ccccc1`, the activation factor was 1. Consider `O=C1CC(c2ccccc2)C(=O)N1c1cccc(O)c1` (stereo unspecified), for which the activation factor is 0.9.

For the compound `CS/C(=C\[N+](=O)[O-])Nc1ccc(C)cc1`, the activation factor is 1. Under `O=C(NNC(=O)c1cccnc1)Nc1ccccc1` stands 1.1; under `CSc1cccc(NC(=S)N(Cc2ccccc2)Cc2ccccn2)c1`, 0.9. Under `Cc1ccc(NC(=O)N2CCSc3ccccc32)cc1` stands 0.9; under `Cc1ccc(N/C=C/C(=O)c2ccccc2)cc1C`, 1.1. As for `c1ccc2[nH]c(-c3nc4ccccc4[nH]3)nc2c1`, the activation factor was 1.1. Under `COc1ccc(-c2c3c(=O)n(C)c(=O)n(C)c3cn2NC(C)=O)cc1` stands 2 (active). With `Cc1c(-c2cccc(Cl)c2)nc2ccccc2c1C(=O)OCC(=O)N(C)C1CCS(=O)(=O)C1` (stereo unspecified), the activation factor is 1. On to `CC(=O)Nc1sc2c(c1C(c1cccc(F)c1)N1CCN(CCO)CC1)CCCC2` (stereo unspecified), for which the activation factor was 1.1. For `CCOC(=O)C1=C(CN2CCCCCC2)NC(=O)NC1c1cccc([N+](=O)[O-])c1` (stereo unspecified), the activation factor was 0.9. On to `O=C(CSc1ncccn1)NCCc1ccccc1`, for which the activation factor was 1.

For the compound `O=C(Nc1ccccc1)c1cc2ccccc2[nH]1`, the activation factor is 0.9. As for `CCN(CC)CCN1C(=O)C(=O)/C(=C(/O)c2ccc(OC)c(OC)c2)C1c1ccccn1` (stereo unspecified), the activation factor is 1.2.
